In series [1] the test system is Human immunodeficiency virus 1. Put plainly: Binding affinity to N-terminal His6-tagged HIV1 HXB2 Vif CTD (141 to 192 amino acids) expressed in Escherichia coli MC-1061 after overnight incubation by chemiluminescence assay. Put shortly: (§1)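 Immobilized peptide arrays blocked 4 h in 3.5% milk in 50 mM Tris-HCl pH 8, 150 mM NaCl, 1% Tween 20, then probed overnight at 4 °C with purified His-tagged protein in that buffer (full-length Vif 2 μM final; Vif CTD 7 μM final). Detection used anti-Vif mAb, HRP goat anti-mouse and chemiluminescence. Two experiments, duplicate arrays per slide.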

Series [2] relates to Human immunodeficiency virus 1. Put plainly: Binding affinity to full length N-terminal His6-tagged HIV1 HXB2 Vif expressed in Escherichia coli MC-1061 after overnight incubation by chemiluminescence assay. The method, boiled down: as §1
Another series relates to 293T. Kind of series: Binding affinity to HIV1 Vif expressed in human 293T cells assessed as inhibition of A3G degradation at 100 uM after 24 hrs by Western blot analysis. Type of series: cell-based. The conditions noted are these: Human immunodeficiency virus 1. Put shortly:
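293T cells co-transfected by calcium phosphate with Myc/His6-tagged A3G and HVif vectors (empty pcDNA3.1 in place of Vif as control). Medium replaced 8 h post-transfection, peptides added at 100 μM for a further 24 h. Lysates immunoblotted with anti-Myc (A3G) and anti-Vif antibodies. A3G bands quantified densitometrically, with A3G intensity in the no-Vif control set to 100%.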
Background: A western blot detects proteins with antibodies after separation by electrophoresis.

Another series has as its system H9. Kind of series: Cytotoxicity against human H9 cells at 50 to 100 uM after 2 hrs. Type of series: cell-based. To be noted: h9, 2 h.
For series [3], the system named is Human immunodeficiency virus 1. Put plainly: Antiviral activity against HIV1 infected in human H9 cells assessed as inhibition of viral propagation at 50 to 100 uM incubated for 2 hrs prior to infection measured on day 7 to 9 by MAGI assay. The series is classed as functional, organism-based. Put shortly: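 H9 cells, which express endogenous A3G, pretreated 2 h with peptides at 50 and 100 μM, then infected with wt HIV-1 HXBII at MOI 0.05. Media collected on days 5, 7 and 9 post-infection, and released-virus infectivity titered by MAGI assay.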

Active and inactive are the calls of the source. The rule behind the calls is not given here.

With H-AGAKISIMTYSEFKH-OH, in series [1], the result was inactive. The result in series [2] was Active.

Regarding H-DGPRATMKIMNYDEF-OH, the outcome in series [1] and in series [2] was Active.

Consider H-HQGCPFQPWDGLDEH-OH, for which the outcome in series [1] was inactive. Further, in series [2], the outcome was Active.

With H-LDVIPFWKLDLDQDY-OH, the inhibition result in the series on 293T is “Active”. For the same substance, the outcome in series [1] and in series [2] was Active. Also, the Activity result with H9 is reported as “Non-toxic”. The inhibition entry in series [3] is “inactive”.

Consider H-MRFFHWFSKWRKLHR-OH, for which the result in series [1] and in series [2] was Active.

Regarding H-NTVWLCYEVKTKGPS-OH, the outcome in series [1] and in series [2] was Active.

Regarding H-QEMAKFISKNKHVSL-OH, the outcome in series [1] and in series [2] was Active.

Regarding H-TFLAEDPKVTLTIFV-OH, the result in series [1] and in series [2] was Active.

For H-WVRGRHETYLCYEVE-OH, the inhibition result (in the series on 293T; in series [3]) was “Active” each time. Further, the result in series [1] and in series [2] was Active. In addition, in the series with H9, the Activity result is listed as “Non-toxic”.

With H-YSQRELFEPWNNLPK-OH, the result in series [1] and in series [2] was Active.

For the origin of these results see ChEMBL document CHEMBL2390908, “Mapping the Vif-A3G interaction using peptide arrays: a basis for anti-HIV lead peptides” (Bioorg Med Chem, 2013).
